From ChEMBL document CHEMBL4251647, “Synthesis, anticancer activity and mechanism of action of new thiazole derivatives” (Eur J Med Chem, 2018)

How the values were obtained:
HT-29 [1] = test: Cytotoxicity against human HT-29 cells assessed as inhibition of cell viability at 25 ug/ml after 72 hrs by MTT assay relative to control; assay type: functional; details: HT-29, 72 h
How it was run: (§1)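 Single-concentration MTT screen at 25 µg/mL for 72 h. Seeding was 3 x 10^5 cells/mL (HL-60, K562) or 1 x 10^5 cells/mL (adherent), with 24 h preincubation. MTT was added for the final 3 h, formazan dissolved in DMSO and absorbance read at 560 nm. Results are given as percent inhibition ± SD.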

HEp-2 [2] = test: Cytotoxicity against human Hep2 cells assessed as inhibition of cell viability at 25 ug/ml after 72 hrs by MTT assay relative to control; assay type: functional; details: HEp-2, 72 h; how it was run: as §1
NCI-H292 [3] = test: Cytotoxicity against human NCI-H292 cells assessed as inhibition of cell viability at 25 ug/ml after 72 hrs by MTT assay relative to control; assay type: functional; details: NCI-H292, 72 h; how it was run: as §1
K562 [4] = test: Cytotoxicity against human K562 cells assessed as inhibition of cell viability at 25 ug/ml after 72 hrs by MTT assay relative to control; assay type: functional; details: K562, 72 h; how it was run: as §1
HL-60 [5] = test: Cytotoxicity against human HL60 cells assessed as inhibition of cell viability at 25 ug/ml after 72 hrs by MTT assay relative to control; assay type: functional; details: HL-60, 72 h; how it was run: as §1
NCI-H292 [6] = test: Cytotoxicity against human NCI-H292 cells assessed as inhibition of cell viability after 72 hrs by MTT assay; assay type: functional, cell-based; details: NCI-H292, 72 h
How it was run: (§2)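 MTT assay. Leukaemic lines were seeded at 3 x 10^5 cells/mL and adherent lines at 1 x 10^5 cells/mL, then preincubated 24 h. Compounds were added at 0.098–25.0 µg/mL for 72 h, with MTT for the last 3 h. Formazan was dissolved in DMSO and read at 560 nm. IC50 came from regression; triplicate, two independent experiments.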

K562 [7] = test: Cytotoxicity against human K562 cells assessed as inhibition of cell viability after 72 hrs by MTT assay; assay type: functional, cell-based; details: K562, 72 h; how it was run: as §2
HT-29 [8] = test: Cytotoxicity against human HT-29 cells assessed as inhibition of cell viability after 72 hrs by MTT assay; assay type: functional, cell-based; details: HT-29, 72 h; how it was run: as §2
PBMC = test: Cytotoxicity against human PBMC cells assessed as inhibition of cell viability after 72 hrs by alamar blue assay; assay type: cell-based
How it was run: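 PBMC from healthy donors were grown in RPMI-1640 with 20% FBS and 2% phytohaemagglutinin, then plated at 10^6 cells/mL. After 24 h, compounds (0.048–25 µg/mL, in DMSO) were added for 72 h. Resazurin was added for the final 24 h and absorbance read at 570 and 595 nm as percent of control.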

HEp-2 [9] = test: Cytotoxicity against human Hep2 cells assessed as inhibition of cell viability after 72 hrs by MTT assay; assay type: functional, cell-based; details: HEp-2, 72 h; how it was run: as §2
Erythrocyte = test: Hemolytic activity in human erythrocytes after 1 hr by spectrophotometric method; assay type: ADME, cell-based
How it was run: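 Human erythrocytes as a 2% suspension in 0.85% NaCl with 10 mM CaCl2 were exposed to 0.78–250 µg/mL for 1 h at room temperature. After centrifugation, released haemoglobin in the supernatant was read at 540 nm. Triton X-100 (1%) served as positive control; EC50 is the concentration giving 50% haemolysis.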

HL-60 [10] = test: Cytotoxicity against human HL60 cells assessed as inhibition of cell viability after 72 hrs by MTT assay; assay type: functional, cell-based; details: HL-60, 72 h; how it was run: as §2
K562 [11] = test: Cell cycle arrest in human K562 cells assessed as accumulation at G2/M-phase at 0.2 uM after 48 hrs by flow cytometry (reference value: 35.97 +/- 1.94%); assay type: functional
How it was run: (§3)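 K562 cells seeded at 3 x 10^5 cells/mL in RPMI-1640 and exposed 48 h at 37 °C, 5% CO2. Cells were stained with propidium iodide (Guava cell cycle kit) and 5,000 events acquired by flow cytometry. Vehicle control was 0.1% DMSO. Two independent experiments, each in triplicate.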

K562 [12] = test: Induction of DNA damage in human K562 cells at 0.5 uM after 48 hrs by propidium iodide staining based flow cytometry (reference value: 3.62 +/- 0.37%); assay type: functional
K562 [13] = test: Cell cycle arrest in human K562 cells assessed as accumulation at G1-phase at 0.2 uM after 48 hrs by flow cytometry (reference value: 45.54 +/- 1.34%); assay type: functional; how it was run: as §3
K562 [14] = test: Cell cycle arrest in human K562 cells assessed as accumulation at S-phase at 0.2 uM after 48 hrs by flow cytometry (reference value: 17.39 +/- 0.84%); assay type: functional; how it was run: as §3
K562 [15] = test: Induction of mitochondrial membrane potential depolarization in human K562 cells at 0.5 uM after 48 hrs by Rho-123 staining based flow cytometry (reference value: 12.24 +/- 0.61%); assay type: functional
[16] = Selectivity index, ratio of IC50 for human PBMC to IC50 for human K562 cells; assay type: toxicity; details: human PBMC and human K562 cells, read-out: Ratio IC50
How it was run: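 Ratio of IC50 in PBMC (Alamar blue, 72 h) to IC50 in K562 cells (MTT, 72 h), calculated as SI = IC50(PBMC)/IC50(K562).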

K562 [17] = test: Cytotoxicity against human K562 cells assessed as inhibition of cell viability after 24 hrs by MTT assay; assay type: functional, cell-based; details: K562, 24 h
How it was run: (§4)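 K562 cells (3 x 10^5 cells/mL, RPMI-1640 with 10% FBS) were treated with serial dilutions for 24 or 48 h. Viability was read by MTT (absorbance at 560 nm after DMSO solubilisation), and IC50 was obtained by regression.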

K562 [18] = test: Cytotoxicity against human K562 cells assessed as inhibition of cell viability after 48 hrs by MTT assay; assay type: functional, cell-based; details: K562, 48 h; how it was run: as §4
K562 [19] = test: Cytotoxicity against human K562 cells assessed as inhibition of cell viability by MTT assay; assay type: functional, cell-based; details: TDE = time-dependent effect

SMILES	inhibition at 25 µg/mL (HT-29 [1]) [%]	inhibition at 25 µg/mL (HEp-2 [2]) [%]	inhibition at 25 µg/mL (NCI-H292 [3]) [%]	inhibition at 25 µg/mL (K562 [4]) [%]	inhibition at 25 µg/mL (HL-60 [5]) [%]	IC50 (NCI-H292 [6]) [µM]	IC50 (K562 [7]) [µM]	IC50 (HT-29 [8]) [µM]	IC50 (PBMC) [µM]	IC50 (HEp-2 [9]) [µM]	EC50 (Erythrocyte) [µg/mL]	IC50 (HL-60 [10]) [µM]	other results
FC(F)(F)c1ccc(/C=N/Nc2nc(-c3ccc(Br)cc3)cs2)cc1	67.4	17.1	64.2	25	46.7	–	–	–	–	–	–	–	–
O=[N+]([O-])c1ccc(-c2csc(N/N=C/c3ccc(C(F)(F)F)cc3)n2)cc1	59.3	90	96.3	87.2	80.2	7.41	16.9	> 63.6	53.2	27.3	> 250	11.5	–
Cn1c(-c2ccc(Cl)cc2Cl)cs/c1=N/N=C/c1ccc(C(F)(F)F)cc1	52.7	33.5	35.7	69.7	43.5	–	–	–	–	–	–	–	–
O=[N+]([O-])c1cccc(-c2csc(N/N=C/c3ccc(C(F)(F)F)cc3)n2)c1	79.4	84.3	75.1	75.5	77.4	22.8	10.2	23.9	151	34.2	> 250	29.3	–
Fc1ccc(-c2csc(N/N=C/c3ccc(C(F)(F)F)cc3)n2)cc1	70.1	62.6	78.8	61.6	58.1	–	–	–	–	–	–	–	–
Fc1ccc(-c2cs/c(=N/N=C/c3ccc(C(F)(F)F)cc3)n2-c2ccccc2)cc1	74.6	22	41.8	59.1	26.2	–	–	–	–	–	–	–	–
Cc1sc(N/N=C/c2ccc(C(F)(F)F)cc2)nc1-c1ccccc1	46.2	29.5	60.9	25	30.9	–	–	–	–	–	–	–	–
COc1cccc2c1C(=O)c1c(O)c3c(c(O)c1C2=O)C[C@@](O)(C(=O)CO)C[C@@H]3O[C@H]1C[C@H](N)[C@H](O)[C@H](C)O1 [DOXORUBICIN]	–	–	–	–	–	0.19	1.38	0.69	0.38	1.21	–	0.19	Activity (K562 [11]): 81.29%; Activity (K562 [12]): 19.69%; Activity (K562 [13]): 9.53%; Activity (K562 [14]): 10.67%; Activity (K562 [15]): 23.6%
FC(F)(F)c1ccc(/C=N/NC(=S)Nc2ccccc2)cc1	74.7	63.6	58.4	71.2	37.7	–	–	–	–	–	–	–	–
FC(F)(F)c1ccc(/C=N/Nc2nc(-c3ccc(Cl)c(Cl)c3)cs2)cc1	84	83.5	98.2	47.8	96.4	6.57	> 60.1	12.2	65.6	10.4	> 250	4.23	–
FC(F)(F)c1ccc(/C=N/N=c2/scc(-c3ccc(Cl)cc3)n2-c2ccccc2)cc1	82.2	58.7	87.8	59	28.4	–	–	–	–	–	–	–	–
CNC(=S)N/N=C/c1ccc(C(F)(F)F)cc1	88.7	88.1	93.3	82.6	94.6	20.8	13.2	5.06	93.3	12.6	> 250	17.2	–
COc1ccc(-c2cs/c(=N/N=C/c3ccc(C(F)(F)F)cc3)n2C)cc1	62.5	53.7	68.3	50.4	67.8	–	–	–	–	–	–	–	–
COc1ccc(-c2cs/c(=N/N=C/c3ccc(C(F)(F)F)cc3)n2-c2ccccc2)cc1	58.5	81.8	66.3	59.2	36.7	–	–	–	–	–	–	–	–
FC(F)(F)c1ccc(/C=N/N=c2/scc(-c3ccc(Cl)cc3Cl)n2-c2ccccc2)cc1	–	–	38.5	–	14.4	–	–	–	–	–	–	–	–
FC(F)(F)c1ccc(/C=N/Nc2nc(-c3cccc4ccccc34)cs2)cc1	45.8	28.5	35.7	44.9	39.1	–	–	–	–	–	–	–	–
Cn1c(-c2ccc([N+](=O)[O-])cc2)cs/c1=N/N=C/c1ccc(C(F)(F)F)cc1	75.1	84.8	44.1	59.8	83.2	> 61.4	> 61.4	47.8	140	26.4	> 250	11.8	–
N=C(S)N/N=C/c1ccc(C(F)(F)F)cc1	85.4	91.8	89.5	87.2	95.3	10.8	6.42	9.02	80.2	6.27	> 250	12.7	selectivity ratio [16]: 12.5; IC50 (K562 [17]): > 101 µM; IC50 (K562 [18]): 34 µM; Activity (K562 [19]): Tde
Cc1ccc(-c2csc(N/N=C/c3ccc(C(F)(F)F)cc3)n2)cc1	42.7	59.9	62.3	20.9	45.2	–	–	–	–	–	–	–	–
FC(F)(F)c1ccc(/C=N/Nc2nc(-c3ccc(Cl)cc3)cs2)cc1	40.1	33	67.7	50.5	61.4	–	–	–	–	–	–	–	–
COc1ccc(-c2csc(N/N=C/c3ccc(C(F)(F)F)cc3)n2)cc1	76.2	78.2	68.5	61.5	89.1	> 66.2	> 66.2	22.7	130	11.3	> 250	3.67	–
FC(F)(F)c1ccc(/C=N/Nc2nc(-c3ccccc3)cs2)cc1	–	34.7	49.8	–	40.6	–	–	–	–	–	–	–	–
